Converted amounts (≈) assume the structure as drawn. Some results are limits rather than exact numbers.

The assay deals with A549. The assay can be described thus: Cytotoxicity against human A549 cells after 48 hrs by SRB assay. It is filed as functional. To be noted: A549, 48 h, read-out: ED50 (the source's name). Summed up:
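A-549 human lung carcinoma cells grown adherent in RPMI-1640 with 5% heat-inactivated FBS, 37 °C, 5% CO2, humidified. Cells seeded in 96-well plates, preincubated 24 h, then exposed to compounds for 48 h. Fixed with cold 10% TCA, stained with 0.4% SRB in 1% acetic acid, OD read at 540 nm. ED50 = 50% growth inhibition; doxorubicin positive control.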
In general terms: In SRB staining, fixed cells bind dye roughly in proportion to their protein.
Take `COc1cccc2c1C(=O)c1c(O)c3c(c(O)c1C2=O)C[C@@](O)(C(=O)CO)C[C@@H]3O[C@H]1C[C@H](N)[C@H](O)[C@H](C)O1` [DOXORUBICIN]: the EC50 amounted to 0.02 µg/mL (≈ 0.0368 µM).
The value for `C=C(C)[C@@H]1CC[C@]2(C(=O)O)CC[C@]3(C)[C@H](CC[C@@H]4[C@@]5(C)CC[C@H](O[C@@H]6OC[C@H](O[C@@H]7O[C@H](CO)[C@@H](O)[C@H](O)[C@H]7O)[C@H](O)[C@H]6O[C@@H]6O[C@@H](C)[C@H](O)[C@@H](O)[C@H]6O)C(C)(C)[C@@H]5CC[C@]43C)[C@@H]12` was greater than 10 µg/mL.
The value for `C=C(C)[C@@H]1CC[C@]2(C(=O)O)CC[C@]3(C)[C@H](CC[C@@H]4[C@@]5(C)CC[C@H](O[C@@H]6OC[C@H](O[C@@H]7O[C@H](CO)[C@@H](O)[C@H](O)[C@H]7O)[C@H](O)[C@H]6O[C@@H]6O[C@@H](C)[C@H](O)[C@@H](O)[C@H]6O)[C@@](C)(CO)[C@@H]5CC[C@]43C)[C@@H]12` was greater than 10 µg/mL; that for `C[C@@H]1O[C@@H](O[C@H]2[C@H](O[C@H]3CC[C@@]4(C)[C@@H](CC[C@]5(C)[C@@H]4CC=C4[C@H]6CC(C)(C)CC[C@]6(C(=O)O)CC[C@]45C)[C@]3(C)CO)OC[C@H](O)[C@@H]2O)[C@H](O)[C@H](O[C@@H]2O[C@H](CO)[C@@H](O[C@@H]3O[C@H](CO)[C@@H](O)[C@H](O)[C@H]3O)[C@H](O)[C@H]2O)[C@H]1O` was greater than 10 µg/mL.
The value for `C[C@@H]1O[C@@H](O[C@H]2[C@H](O[C@H]3CC[C@@]4(C)[C@@H](CC[C@]5(C)[C@@H]4CC=C4[C@H]6CC(C)(C)CC[C@]6(C(=O)O)CC[C@]45C)[C@]3(C)CO)OC[C@H](O)[C@@H]2O)[C@H](O)[C@H](O)[C@H]1O` was 9.6 µg/mL (≈ 12.8 µM); that for `C[C@@H]1O[C@@H](O[C@H]2[C@H](O[C@H]3CC[C@]4(C)[C@H]5CC=C6[C@H]7CC(C)(C)CC[C@]7(C(=O)O)CC[C@@]6(C)[C@]5(C)CC[C@H]4C3(C)C)OC[C@H](O[C@@H]3O[C@H](CO)[C@@H](O)[C@H](O)[C@H]3O)[C@@H]2O)[C@H](O)[C@H](O)[C@H]1O` was 2.6 µg/mL (≈ 2.9 µM); that for `C=C(C)[C@@H]1CC[C@]2(C(=O)O)CC[C@]3(C)[C@H](CC[C@@H]4[C@@]5(C)CC[C@H](O[C@@H]6OC[C@H](O[C@@H]7O[C@H](CO)[C@@H](O)[C@H](O)[C@H]7O)[C@H](O)[C@H]6O)[C@@](C)(CO)[C@@H]5CC[C@]43C)[C@@H]12` was greater than 10 µg/mL.
For the compound `C=C(C)[C@@H]1CC[C@]2(C(=O)O)CC[C@]3(C)[C@H](CC[C@@H]4[C@@]5(C)CC[C@H](O[C@@H]6OC[C@H](O)[C@H](O)[C@H]6O[C@@H]6O[C@@H](C)[C@H](O)[C@@H](O[C@@H]7O[C@H](CO)[C@@H](O)[C@H](O)[C@H]7O)[C@H]6O)C(C)(C)[C@@H]5CC[C@]43C)[C@@H]12`, the EC50 was greater than 10 µg/mL.
The value for `C=C(C)[C@@H]1CC[C@]2(C(=O)O)CC[C@]3(C)[C@H](CC[C@@H]4[C@@]5(C)CC[C@H](O[C@@H]6OC[C@H](O)[C@H](O)[C@H]6O[C@@H]6O[C@@H](C)[C@H](O)[C@@H](O[C@@H]7O[C@H](CO)[C@@H](O)[C@H](O)[C@H]7O)[C@H]6O)[C@@](C)(CO)[C@@H]5CC[C@]43C)[C@@H]12` was greater than 10 µg/mL.

The values are drawn from ChEMBL document CHEMBL1142590, “Triterpenoid saponins from the roots of Pulsatilla koreana” (2005).
